# Most compounds without a hit are left out; they make up all but 2% or so of the library.
# HSV replic up – enhancers of HSV replication in host cells, fold increase, host cell viability; HSV replication augmentation in cells; actives 0.005% (n = 220,000); AID 1956, 2009; maximum fold increase; in the data active = maximum fold increase above about 1.5; inconclusive = no clear call, values can overlap the other calls; tested in PC3 cells
# Insulin prom up – insulin promoter activators in MIN6 cells, imaging, high-content screening, mouse beta cells; MIN6 insulin promoter-GFP reporter; active compounds read high; actives 0.3% (n = 190,000); z-score at 5 µM;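 active = z-score above 3 at 5 µM with at least 500 cells counted in the well; inconclusive = wells under 500 cells, flagged as cytotoxic or low count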
# Furin inhibitor – human furin inhibitors, primary screen, biochemical, fluorescence intensity; P09958; purified furin, fluorogenic substrate cleavage; inhibition, % at 20 µM or 30 µM; actives 0.061% (n = 220,000); in the data active = inhibition above about 25%
# Target sequence (P09958 108-714 limits assumed): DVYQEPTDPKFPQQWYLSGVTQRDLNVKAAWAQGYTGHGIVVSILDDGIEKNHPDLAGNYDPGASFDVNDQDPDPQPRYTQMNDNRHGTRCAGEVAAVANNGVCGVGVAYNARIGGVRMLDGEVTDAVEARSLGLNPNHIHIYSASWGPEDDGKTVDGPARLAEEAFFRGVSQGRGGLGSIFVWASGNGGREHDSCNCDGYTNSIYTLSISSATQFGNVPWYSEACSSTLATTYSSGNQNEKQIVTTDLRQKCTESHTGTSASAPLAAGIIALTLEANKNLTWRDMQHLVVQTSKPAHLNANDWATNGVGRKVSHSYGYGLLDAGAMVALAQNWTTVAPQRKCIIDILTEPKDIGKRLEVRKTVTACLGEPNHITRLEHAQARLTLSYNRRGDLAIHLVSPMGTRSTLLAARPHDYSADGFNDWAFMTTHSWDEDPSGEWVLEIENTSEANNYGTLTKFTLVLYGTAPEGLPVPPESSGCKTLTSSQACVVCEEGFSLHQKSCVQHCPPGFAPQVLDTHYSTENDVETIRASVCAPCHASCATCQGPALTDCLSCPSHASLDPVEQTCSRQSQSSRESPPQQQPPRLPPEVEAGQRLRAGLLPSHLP
# Autophagy mod – autophagy modulators in MEF cells, primary screen, imaging, high-content, MEF GFP-LC3. MEF GFP-LC3 puncta imaging; test concentration mostly 10 µM. calls only at 10 µM (by protocol). actives 0.98% (n = 190,000);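 active = percentage of spot-positive cells more than 3 SD above its plate mean, without a fluorescence outlier flag or 80% toxicity; inconclusive = no clear call, values can overlap the other calls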;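 also: spot-positive cell cutoff set from DMSO-treated cells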
# Dynein transport – inhibitors of GR-EGFP nuclear translocation, primary screen, dynein cargo transport inhibitor project, imaging, high-content, 3617.4 mouse cells | test concentration mostly 20 µM; stimulated with dexamethasone, 1 µM; active compounds read low | actives 0.47% (n = 220,000) | z-score, hits read low;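 active = plate z-score of nuclear minus cytoplasmic receptor signal below a set negative limit, without overly bright fluorescence or cell loss, cut at about -3.5 in these data, passing the limit was not always enough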;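 also: z-score of nuclear minus cytoplasmic ring GR-EGFP intensity difference per well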
#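 medium = tetracycline-free induction medium containing charcoal-stripped FBS | also added = 1.0 µM final dexamethasone stimulus | schedule = 48 h induction, 1 h compound, 30 min dex at 37 °C | technique = fixed, Hoechst-stained cells imaged at 10x for EGFP | measure = GR-EGFP nuclear translocation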
# Insulin prom inh – inhibitors of insulin promoter-driven GFP, primary screen, imaging, TRM-6 cells (human fetal islet line), eGFP reporter, cell count; AID 1273, 2008; actives 0.9% (n = 130,000); inhibition, % at 2 µM; reporter expression induced with tamoxifen;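 active = inhibition above the mean plus 3 SD, with well images judged a real hit on visual review, cut at about 60% in these data, passing the limit was not always enough; inconclusive = inhibition over the cutoff but images rejected on review; inactive = inhibition not above the cutoff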
# Numbers without * were called inactive; i = inactive; ? = inconclusive; . = no result shown; + = active, no number.
SMILES,HSV replic up,Insulin prom up,Furin inhibitor,Autophagy mod,Dynein transport,Insulin prom inh
Cc1ccc(-n2c(Cl)c(Cl)nc(Cl)c2=O)cc1,i,?,-9,i,-4.1*,-233
Cc1ccc(S(=O)(=O)N2CCC(c3nc4c(nnn4Cc4ccccc4)c(=O)[nH]3)CC2)cc1,i,-0.71,-13,+,0.88,.
Cc1nn(CC#N)c(=O)n1-c1ccc(Cl)cc1,i,0.52,-34,+,-0.16,.
COc1ccc(NC2=Nc3ccccc3N3C2=Nc2c(c(C)nn2-c2ccc(C)cc2)C3c2cccnc2)cc1 (stereo not given),i,3.1*,-20,i,0.25,38
Cc1cc(Nc2ccccc2)nc(NCc2ccccc2)n1,i,-5,-18,i,-0.66,.
O=C(O)C1C2CCC(O2)C1C(=O)NCc1ccc(Cl)cc1 (stereo not given),i,0.51,-20,i,-0.25,62*
CC1=C(C(=O)OC(C)C)C(c2cccc([N+](=O)[O-])c2)n2c(cc(=O)[nH]c2=S)N1 (stereo not given),i,0.34,-2,i,0.69,46
CCCCn1c(=O)c(CC(C)=O)nc2ccccc21,i,-0.33,-8,i,-0.42,15
O=C1CN(c2nc(-c3cccs3)nc3sc4c(c23)CCCC4)CCN1,i,-0.74,-27,+,0.43,.
CCS(=O)CC(=O)Nc1c(-c2ccccc2)oc2ccccc2c1=O (stereo not given),i,-0.06,-23,.,0.3,.
CC(=O)Nc1ccccc1C(=O)C(=O)Nc1cccc(Br)c1,i,0.35,-18,i,-0.54,.
CCCC(=O)n1nc(-c2cccnc2)nc1N,i,0.16,-15,i,2.1,94*
CC1=C(C(=O)OCC2CCCO2)C(c2ccc(C)cc2)C2=C(CC(C)(C)CC2=O)N1 (stereo not given),i,0.03,-11,i,1.5,.
O=c1c2ccccc2sn1-c1ccc(S(=O)(=O)N2CCCCC2)cc1,i,.,-17,i,-1.2,28
COCCn1nnnc1C(c1ccccc1OC)N1CCN(c2ccccc2)CC1 (stereo not given),i,0.09,-8,+,3.3,.
Cc1[nH]n2c(=O)c3c(nc2c1-c1ccccc1)CCC3,i,0.44,-10,i,1.1,83*
CN1CCN(S(=O)(=O)c2ccc(Cc3ccc(S(=O)(=O)N4CCN(C)CC4)cc3)cc2)CC1,i,-0.74,-5,+,3.3,.
O=C(NCCN1CCOCC1)c1ccc(=O)n(Cc2ccc(Cl)cc2)c1,i,0.7,-28,i,-0.52,.
Clc1ccc(CN2CCN(c3ccccc3)CC2)cn1,i,0.91,-26,i,-0.6,.
COc1ccc(O)c(/C=N/NC(=S)Nc2cccc(S(=O)(=O)N(C)C)c2)c1,i,-0.26,-8,+,1.7,30
CCCOc1ccc(C(=O)C(CN2CCCC2)c2ccccc2)cc1 (stereo not given),i,-3.5,-19,i,-3.4,?
N/N=C/C(=N\Nc1ccc(Cl)cc1)C(=O)c1ccncc1,i,-1.4,-30,.,-1.4,.
COCCNc1ccc(S(=O)(=O)N2CCCC2)cn1,i,-0.21,-24,i,0.2,.
CN1CCN(c2ccccc2NC(=O)c2cccc(OCc3ccccc3)c2)CC1,i,-4.8,35*,i,1.2,-41
O=C(NCCN1CCOCC1)/C(=C\c1ccc(Br)cc1)NC(=O)c1cccs1,i,0.04,-7,i,1.1,39
SMILES,HSV replic up,Insulin prom up,Furin inhibitor,Autophagy mod,Dynein transport,Insulin prom inh
O=c1[nH]c(SCCOc2cccc3ccccc23)nc2ccccc12,i,-0.13,-16,+,0.14,0
COc1ccc(-c2csc(NC(=S)NC(=O)c3ccco3)n2)cc1,i,-0.48,-21,+,-0.49,-27
CCN(CC)S(=O)(=O)c1ccc(C(=O)OCCN2C(=O)c3cccc4c(N5CCOCC5)ccc(c34)C2=O)cc1,?,0.78,-26,i,i,0
CS(=O)(=O)N(CC(=O)N/N=C/c1ccc(OCC(=O)N2CCOCC2)cc1)c1ccccc1Cl,i,0.03,-10,i,0.11,38
C[N+]12CCCCC1C(COC(=O)c1ccc3c(c1)OCO3)CCC2 (stereo not given),.,0.5,-15,i,-0.46,75*
Cc1ccc(C)c(N(C)C(=O)COc2cc(=O)n(C)c3ccccc23)c1,i,-0.46,-16,+,0.13,.
COc1ccc(C(=O)C(CN2CCOCC2)c2ccccc2)cc1 (stereo not given),i,-3.7,-1,i,-3.4,92*
COc1ccc2nc(-n3c(C)ccc3C)sc2c1,i,0.22,-16,i,-0.99,-44
c1ccc2c(-c3cn4ccccc4n3)c[nH]c2c1,i,0.64,-29,i,0.12,-64
Nc1nc(SCC(=O)Nc2ccccc2C(F)(F)F)[nH]c(=O)c1-c1ccccc1,i,0.05,-16,i,-0.81,.
CC(C)(C)C(=O)/C(=C\c1ccc([N+](=O)[O-])cc1)n1cncn1,i,.,-9,+,-5.1*,-88
O=[N+]([O-])c1cc(S(=O)(=O)NCCN2CCOCC2)ccc1Sc1nnnn1-c1ccccc1,.,0.41,-17,i,-3.4,31
CSc1nn2c(C(F)(F)F)cc(C(F)(F)F)nc2c1C(=O)O,i,0.25,-7,.,-0.33,.
O=C(Nc1nc2ccc([N+](=O)[O-])cc2s1)C1CCCO1 (stereo not given),i,0.16,-18,+,0.29,.
O=[N+]([O-])c1cccc(/C=C/c2nc(C=Nc3ccc4ccccc4c3)c(O)o2)c1,.,.,3,+,-0.79,18
Cc1csc(NC(=O)c2cc(-c3ccccc3)nc3ccccc23)n1,i,0.17,-7,i,1.1,.
Cc1ccc(/C=C/C(=O)c2c(C)nc3ccccn23)cc1,i,0.43,-10,i,-0.42,.
CCN1/C(=C2\OC(=S)N(C)C2=O)Sc2ccccc21,.,1.7,-8,+,0.68,.
NC(=O)[C@@H]1CCCCNc2c(I)cc([N+](=O)[O-])cc2C(=O)N[C@@H](CCC(=O)O)C(=O)N[C@@H](CO)C(=O)N1,i,0.1,-12,i,0.24,60*
CN1CCN(CC(=O)n2c3c(c4ccccc42)CCCC3)CC1,i,-0.16,-17,+,-0.18,.
CCOc1ccc(-n2c(=O)c3c(C)c(C)sc3n(CC(=O)NCc3ccco3)c2=O)cc1,i,0.32,-22,i,0.41,.

# Source: PubChem BioAssay (several laboratories)
